System: Fibroblast
Assay: Multiplex assay against human fibroblast
Type: toxicity, cell-based
Procedure, shortened: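 On a CQ1 microscope at 37°C and 5% CO2, live cells were imaged after compound addition. They had been stained at seeding with Hoechst33342, BioTracker Green Microtubule Cytoskeleton Dye, MitoTracker Red and Annexin V Alexa Fluor 680. CellPathfinder machine-learning gating assigned cells to Hoechst high-intensity objects or normal cells, normal cells to healthy, pyknosed or fragmented nuclei, and pyknosed cells to mitotic or apoptotic. Tubulin, mitochondrial-mass and membrane-permeability phenotypes are per cents of healthy-nucleus cells.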

[1] = 12 h, 1 µM, compound concentration 1 uM, replicate 1
[2] = 12 h, 1 µM, compound concentration 1 uM, replicate 2
[3] = 12 h, 10 µM, compound concentration 10 uM, replicate 1
[4] = 12 h, 10 µM, compound concentration 10 uM, replicate 2
[5] = 24 h, 1 µM, compound concentration 1 uM, replicate 1
[6] = 24 h, 1 µM, compound concentration 1 uM, replicate 2
[7] = 24 h, 10 µM, compound concentration 10 uM, replicate 1
[8] = 24 h, 10 µM, compound concentration 10 uM, replicate 2
[9] = 48 h, 1 µM, compound concentration 1 uM, replicate 1
[10] = 48 h, 1 µM, compound concentration 1 uM, replicate 2
[11] = 48 h, 10 µM, compound concentration 10 uM, replicate 1
[12] = 48 h, 10 µM, compound concentration 10 uM, replicate 2

COc1cccc2c1c(NS(=O)(=O)c1ccc(Cl)s1)nn2Cc1cccc(CNC(=O)C(C)(C)O)c1
Population Apoptotic (%) [1]: 43%
Population Fragmented Nuclei (%) [1]: 16%
Population Healthy Nuclei (%) [1]: 66%
Population Hoechst High Intensity Objects (%) [1]: 0%
Population Membrane Permeable-Phenotype (%) [1]: 1%
Population Mitochondria Different-Phenotype (%) [1]: 2%
Population Mitotic Cells (%) [1]: 56%
Population Normal (%) [1]: 99%
Population Pyknosed Nuclei (%) [1]: 17%
Population Tubulin-Different-Phenotype (%) [1]: 27%
Total Cell Count [1]: 134
Population Apoptotic (%) [2]: 33%
Population Fragmented Nuclei (%) [2]: 26%
Population Healthy Nuclei (%) [2]: 54%
Population Membrane Permeable-Phenotype (%) [2]: 4%
Population Mitochondria Different-Phenotype (%) [2]: 1%
Population Mitotic Cells (%) [2]: 66%
Population Normal (%) [2]: 100%
Population Pyknosed Nuclei (%) [2]: 18%
Population Tubulin-Different-Phenotype (%) [2]: 18%
Total Cell Count [2]: 112
Population Apoptotic (%) [3]: 42%
Population Fragmented Nuclei (%) [3]: 13%
Population Healthy Nuclei (%) [3]: 72%
Population Hoechst High Intensity Objects (%) [3]: 2%
Population Membrane Permeable-Phenotype (%) [3]: 1%
Population Mitochondria Different-Phenotype (%) [3]: 11%
Population Mitotic Cells (%) [3]: 57%
Population Normal (%) [3]: 97%
Population Pyknosed Nuclei (%) [3]: 13%
Population Tubulin-Different-Phenotype (%) [3]: 37%
Total Cell Count [3]: 211
Population Apoptotic (%) [4]: 41%
Population Fragmented Nuclei (%) [4]: 24%
Population Healthy Nuclei (%) [4]: 55%
Population Hoechst High Intensity Objects (%) [4]: 7%
Population Membrane Permeable-Phenotype (%) [4]: 7%
Population Mitochondria Different-Phenotype (%) [4]: 4%
Population Mitotic Cells (%) [4]: 58%
Population Normal (%) [4]: 92%
Population Pyknosed Nuclei (%) [4]: 19%
Population Tubulin-Different-Phenotype (%) [4]: 55%
Total Cell Count [4]: 174
Population Apoptotic (%) [5]: 55%
Population Fragmented Nuclei (%) [5]: 19%
Population Healthy Nuclei (%) [5]: 68%
Population Hoechst High Intensity Objects (%) [5]: 2%
Population Membrane Permeable-Phenotype (%) [5]: 2%
Population Mitochondria Different-Phenotype (%) [5]: 3%
Population Mitotic Cells (%) [5]: 44%
Population Normal (%) [5]: 97%
Population Pyknosed Nuclei (%) [5]: 12%
Population Tubulin-Different-Phenotype (%) [5]: 28%
Total Cell Count [5]: 144
Population Apoptotic (%) [6]: 50%
Population Fragmented Nuclei (%) [6]: 28%
Population Healthy Nuclei (%) [6]: 49%
Population Hoechst High Intensity Objects (%) [6]: 1%
Population Membrane Permeable-Phenotype (%) [6]: 7%
Population Mitochondria Different-Phenotype (%) [6]: 5%
Population Mitotic Cells (%) [6]: 50%
Population Normal (%) [6]: 98%
Population Pyknosed Nuclei (%) [6]: 22%
Population Tubulin-Different-Phenotype (%) [6]: 35%
Total Cell Count [6]: 110
Population Apoptotic (%) [7]: 48%
Population Fragmented Nuclei (%) [7]: 11%
Population Healthy Nuclei (%) [7]: 74%
Population Hoechst High Intensity Objects (%) [7]: 2%
Population Membrane Permeable-Phenotype (%) [7]: 1%
Population Mitochondria Different-Phenotype (%) [7]: 7%
Population Mitotic Cells (%) [7]: 52%
Population Normal (%) [7]: 97%
Population Pyknosed Nuclei (%) [7]: 13%
Population Tubulin-Different-Phenotype (%) [7]: 30%
Total Cell Count [7]: 190
Population Apoptotic (%) [8]: 50%
Population Fragmented Nuclei (%) [8]: 22%
Population Healthy Nuclei (%) [8]: 55%
Population Hoechst High Intensity Objects (%) [8]: 8%
Population Membrane Permeable-Phenotype (%) [8]: 6%
Population Mitochondria Different-Phenotype (%) [8]: 2%
Population Mitotic Cells (%) [8]: 50%
Population Normal (%) [8]: 92%
Population Pyknosed Nuclei (%) [8]: 22%
Population Tubulin-Different-Phenotype (%) [8]: 48%
Total Cell Count [8]: 175
Population Apoptotic (%) [9]: 62%
Population Fragmented Nuclei (%) [9]: 21%
Population Healthy Nuclei (%) [9]: 66%
Population Hoechst High Intensity Objects (%) [9]: 5%
Population Membrane Permeable-Phenotype (%) [9]: 1%
Population Mitochondria Different-Phenotype (%) [9]: 5%
Population Mitotic Cells (%) [9]: 37%
Population Normal (%) [9]: 94%
Population Pyknosed Nuclei (%) [9]: 12%
Population Tubulin-Different-Phenotype (%) [9]: 30%
Total Cell Count [9]: 135
Population Apoptotic (%) [10]: 75%
Population Fragmented Nuclei (%) [10]: 26%
Population Healthy Nuclei (%) [10]: 60%
Population Hoechst High Intensity Objects (%) [10]: 2%
Population Membrane Permeable-Phenotype (%) [10]: 8%
Population Mitochondria Different-Phenotype (%) [10]: 3%
Population Mitotic Cells (%) [10]: 25%
Population Normal (%) [10]: 97%
Population Tubulin-Different-Phenotype (%) [10]: 55%
Total Cell Count [10]: 99
Population Apoptotic (%) [11]: 63%
Population Fragmented Nuclei (%) [11]: 13%
Population Healthy Nuclei (%) [11]: 73%
Population Hoechst High Intensity Objects (%) [11]: 5%
Population Membrane Permeable-Phenotype (%) [11]: 3%
Population Mitochondria Different-Phenotype (%) [11]: 10%
Population Mitotic Cells (%) [11]: 36%
Population Normal (%) [11]: 94%
Population Pyknosed Nuclei (%) [11]: 12%
Population Tubulin-Different-Phenotype (%) [11]: 40%
Total Cell Count [11]: 187
Population Apoptotic (%) [12]: 51%
Population Fragmented Nuclei (%) [12]: 33%
Population Healthy Nuclei (%) [12]: 49%
Population Hoechst High Intensity Objects (%) [12]: 6%
Population Mitochondria Different-Phenotype (%) [12]: 4%
Population Mitotic Cells (%) [12]: 48%
Population Normal (%) [12]: 93%
Population Pyknosed Nuclei (%) [12]: 17%
Population Tubulin-Different-Phenotype (%) [12]: 43%

From ChEMBL document CHEMBL5058577, “EUbOPEN Chemogenomics Library 2 (Multiplex)” (2022)
